Experimental findings from ChEMBL document CHEMBL1137223, “Antileishmanial pyrazolopyridine derivatives: synthesis and structure-activity relationship analysis” (J Med Chem, 2004) are described below.

Values joined by “and” are separate entries in the source; they are usually repeats but may differ in a detail not shown here. Equal entries are not always repeated.

Series [1] can be described thus: pKa was determined. It counts as physicochemical.
A further series relates to Leishmania amazonensis. In words: Tested for growth inhibitory activity against Leishmania amazonensis promastigotes. The class given is functional, organism-based. The procedure, abridged:
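L. amazonensis promastigotes (MHOM/BR/77/LTB0016), grown at 25 °C in LIT medium with 10% heat-inactivated FCS, harvested late log phase, adjusted to 4×10^6/mL. Drugs in DMSO (≤1.6% v/v) at 160 to 5 μg/mL; 24 h incubation; parasites counted in Neubauer chamber; inhibition versus DMSO and untreated controls; IC50 by linear regression of inhibition against log concentration.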

Series [2] in a line: Partition coefficient (logP). The settings on record: octanol/water. The class given is physicochemical. The essentials: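 Shake-flask octanol/aqueous buffer pH 7.4 partition; compound stock 4 × 10^-3 M in 1,4-dioxane; phases shaken 1 h at 25.0 ± 0.1 °C, centrifuged 15 min; both layers read by UV at λmax 320–354 nm; three replicates. P taken as quotient of buffer and octanol concentrations. Some values instead calculated from unsubstituted parent log P plus hydrophobic fragmental constants (log PX = log PH + πX).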

As to `CCOC(=O)c1cnc2c(c(C)nn2C)c1Nc1ccc(O)cc1`, in series [1], the pKa was 9.98. Further, the IC50 with Leishmania amazonensis is 1.37 µg/mL and 4.2 µM. For the same compound, in series [2], the logP turned out to be 1.14.

In series [1], `CCOC(=O)c1cnc2c(c(C)nn2C)c1Nc1cccc(Cl)c1` gave a pKa of 9.05. Also, the IC50 with Leishmania amazonensis is 4.79 µg/mL and 13.9 µM. Besides, in series [2], the logP is 1.67.

`CCOC(=O)c1cnc2c(c(C)nn2C)c1Nc1ccc(Br)cc1` had a pKa in series [1] of 8.39. In addition, the IC50 in the series on Leishmania amazonensis was 4.57 µg/mL and 11.7 µM. Also, the logP in series [2] was 1.82.

The compound `CCOC(=O)c1cnc2c(c(C)nn2C)c1Nc1cccc(OC)c1` returned a pKa in series [1] of 7.64. In addition, the IC50 with Leishmania amazonensis is 7.45 µg/mL and 21.9 µM. The same compound registered a logP in series [2] of 0.94.

In turn, `CCOC(=O)c1cnc2c(c(C)nn2C)c1Nc1ccccc1` showed a pKa in series [1] of 8.23. Further, in the series with Leishmania amazonensis, the IC50 is 30.7 µg/mL and 98.9 µM. The compound further yielded a logP in series [2] of 0.96.

Turning to `CCOC(=O)c1cnc2c(c(C)nn2-c2ccccc2)c1Nc1ccc(O)c(CN(CC)CC)c1`, in the series with Leishmania amazonensis, the IC50 was 0.18 µg/mL and 390 nM. In series [2], this compound yielded a logP of 2.05.

In series [1], `CCOC(=O)c1cnc2c(c(C)nn2C)c1Nc1cccc(C)c1` returned a pKa of 7.06. Moreover, the IC50 with Leishmania amazonensis is 4.82 µg/mL and 14.9 µM. The log partition coefficient (logP) in series [2] was 2.27.

Compound `CCOC(=O)c1cnc2c(c(C)nn2C)c1Nc1ccc(F)cc1` came in with a pKa in series [1] of 8.14. In addition, the IC50 in the series with Leishmania amazonensis was 12.8 µg/mL and 39 µM. Moreover, in series [2], the logP was 0.7.

As for `CCOC(=O)c1cnc2c(c(-c3ccccc3)nn2-c2ccccc2)c1Nc1ccc(O)c(CN(CC)CC)c1`, the IC50 in the series with Leishmania amazonensis is 0.06 µg/mL and 120 nM. The compound further showed a lipophilicity (logP) in series [2] of 3.45.

Turning to `N=C(N)c1ccc(OCCCCCOc2ccc(C(=N)N)cc2)cc1.O=S(=O)(O)CCO`, the IC50 in the series on Leishmania amazonensis was 0.27 µg/mL and 460 nM.

With `CCOC(=O)c1cnc2c(c(C)nn2C)c1Nc1cccc([N+](=O)[O-])c1`, the pKa in series [1] was 8.38. Further, in the series with Leishmania amazonensis, the IC50 is 6.11 µg/mL and 17.2 µM. In series [2], this compound returned a log partition coefficient (logP) of 0.68.

For the compound `CCOC(=O)c1cnc2c(c(C)nn2C)c1Nc1ccc(Cl)cc1`, in series [1], the pKa amounted to 7.98. Also, the IC50 in the series on Leishmania amazonensis is 1.34 µg/mL and 3.89 µM. For the same compound, the logP in series [2] stood at 1.32.

In the case of `CCOC(=O)c1cnc2c(c(-c3ccccc3)nn2-c2ccccc2)c1Nc1ccc(O)cc1`, the IC50 in the series with Leishmania amazonensis was 0.34 µg/mL and 750 nM. In series [2], the logP is 3.09.

Regarding `CCOC(=O)c1cnc2c(c(C)nn2C)c1Nc1ccc([N+](=O)[O-])cc1`, the pKa in series [1] came to 8.8. Moreover, the IC50 with Leishmania amazonensis was 114 µg/mL and 321 µM. In addition, the logP in series [2] stood at 0.68.

Consider `CCN(CC)Cc1cc(Nc2ccnc3cc(Cl)ccc23)ccc1O.Cl`, for which the IC50 in the series on Leishmania amazonensis is 0.34 µg/mL and 950 nM.

The compound `CCOC(=O)c1cnc2c(c(C)nn2C)c1Nc1ccc(OC)cc1` came in with a pKa in series [1] of 8.07. Also, the half-maximal inhibitory concentration (IC50) in the series on Leishmania amazonensis is 10.9 µg/mL and 32 µM. This compound also came in with a logP in series [2] of 0.94.

Regarding `CCOC(=O)c1cnc2c(c(C)nn2C)c1Nc1ccc(C)cc1`, the pKa in series [1] was 8.61. Further, in the series with Leishmania amazonensis, the IC50 is 10.6 µg/mL and 32.6 µM. Also, in series [2], the logP was determined as 1.52.

Turning to `CCOC(=O)c1cnc2c(c(C)nn2-c2ccccc2)c1Nc1ccc(O)cc1`, the IC50 with Leishmania amazonensis is 0.21 µg/mL and 550 nM. The same compound displayed a logP in series [2] of 1.69.

As a reminder, the pKa is the negative logarithm of the acid dissociation constant. A higher pKa goes with a group that holds its proton tightly. The IC50 is the point on the concentration scale where inhibition reaches its midpoint. For orientation: logP means the decadic logarithm of the partition coefficient of the neutral form, usually between octanol and water.
